Experimental data as given in ChEMBL document CHEMBL1136807, “CC-1065 analogues bearing different DNA-binding subunits: synthesis, antitumor activity, and preliminary toxicity study” (J Med Chem, 2003).

Legend:
L1210 = assay: Compound was tested in vitro against L1210 leukemia cells; assay type: functional, cell-based; details: Mus musculus
Summary of the method: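 L1210 murine leukemia cells exposed to drug for 48 h; IC50 reported in nM.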

Mus musculus [1] = assay: Increase in life span of mice bearing L1210 leukemia after administration of 45 […] compound; assay type: functional
Summary of the method: (§1)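 In vivo antitumor test in mice bearing L1210 leukemia, read out as increase in life span (ILS). Body weight was monitored. The optimal dose was defined as the dose giving the best antitumor efficacy with body weight loss ≤15%.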

Mus musculus [2] = assay: Number of mice bearing L1210 leukemia that survived after 30 days, after administration of 67 […] compound; assay type: functional; summary of the method: as §1
Mus musculus [3] = assay: Number of mice surviving on day 180 treated with 100 […] compound; 8/8; assay type: functional, organism-based
Mus musculus [4] = assay: Number of mice bearing L1210 leukemia that survived after 30 days, after administration of 45 µg/kg compound
Mus musculus [5] = assay: Increase in life span of mice bearing L1210 leukemia after administration of 67 […] compound; assay type: functional; summary of the method: as §1
Mus musculus [6] = assay: Weight change in mice bearing L1210 leukemia after administration of 100 […] compound; assay type: functional
Mus musculus [7] = assay: Increase in life span of mice bearing L1210 leukemia after administration of 100 […] compound; assay type: functional; summary of the method: as §1
Mus musculus [8] = assay: Days until first mouse died treated with 100 […] compound; no death; assay type: functional, organism-based
Mus musculus [9] = assay: Number of mice bearing L1210 leukemia that survived after 30 days, after administration of 100 […] compound; assay type: functional; summary of the method: as §1
Mus musculus [10] = assay: Weight change in mice bearing L1210 leukemia after administration of 45 […] compound; assay type: functional
Mus musculus [11] = assay: Weight change in mice bearing L1210 leukemia after administration of 67 […] compound; assay type: functional
Mus musculus [12] = assay: Days until first mouse died treated with 100 […] compound; assay type: functional
Summary of the method: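 Delayed-toxicity study in non-tumor-bearing BDF1 mice: single ip dose given on day 0, then animals observed for up to 180 days. Recorded the day the first mouse died and the number of mice alive on day 180, with 6–8 mice per group.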

Mus musculus [13] = assay: Number of mice surviving on day 180 treated with 100 […] compound; 5/8; assay type: functional, organism-based
Mus musculus [14] = assay: Number of mice surviving on day 180 treated with 100 […] compound; 4/8; assay type: functional, organism-based
Mus musculus [15] = assay: Number of mice bearing L1210 leukemia that survived after 30 days, after administration of 42 µg/kg compound
Mus musculus [16] = assay: Number of mice bearing L1210 leukemia that survived after 30 days, after administration of 70 […] compound; assay type: functional; summary of the method: as §1
Mus musculus [17] = assay: Weight change in mice bearing L1210 leukemia after administration of 70 […] compound; assay type: functional
Mus musculus [18] = assay: Increase in life span of mice bearing L1210 leukemia after administration of 70 […] compound; toxic; assay type: functional, organism-based; set-up: dose 70 […]
Mus musculus [19] = assay: Increase in life span of mice bearing L1210 leukemia after administration of 42 […] compound; assay type: functional; summary of the method: as §1
Mus musculus [20] = assay: Weight change in mice bearing L1210 leukemia after administration of 25 […] compound; assay type: functional
Mus musculus [21] = assay: Number of mice bearing L1210 leukemia that survived after 30 days, after administration of 25 […] compound; assay type: functional; summary of the method: as §1
Mus musculus [22] = assay: Weight change in mice bearing L1210 leukemia after administration of 42 […] compound; assay type: functional
Mus musculus [23] = assay: Increase in life span of mice bearing L1210 leukemia after administration of 25 […] compound; assay type: functional; summary of the method: as §1

Structure (SMILES) | IC50 (L1210) | ILS at 45 mg/kg (Mus musculus [1]) | Survivors (Mus musculus [2]) | Survivors (Mus musculus [4]) | ILS at 67 mg/kg (Mus musculus [5]) | Weight change (Mus musculus [6]) | ILS at 100 mg/kg (Mus musculus [7]) | Survivors (Mus musculus [9]) | Weight change (Mus musculus [10]) | Weight change (Mus musculus [11]) | Days (Mus musculus [12]) | other results
COc1cccc2c1C(=O)c1c(O)c3c(c(O)c1C2=O)C[C@@](O)(C(=O)CO)C[C@@H]3O[C@H]1C[C@H](N)[C@H](O)[C@H](C)O1 [DOXORUBICIN] | 179 nM |  |  |  |  |  |  |  |  |  |  | 
O=C(Nc1ccc2[nH]c(C(=O)N3CC(CCl)c4c3cc(O)c3ccccc43)cc2c1)c1cc2cc(F)ccc2[nH]1 (racemic) | 0.29 nM | 137% | 0 | 0 | 160% | -7% | 158% | 0 | 2% | -2% |  | No. of mice (Mus musculus [3]): Mice surviving 8/8; Days (Mus musculus [8]): No death
COc1ccc2[nH]c(C(=O)Nc3ccc4[nH]c(C(=O)N5CC(CCl)c6c5cc(O)c5ccccc65)cc4c3)cc2c1 (racemic) | 5.7 nM | 93% | 0 | 0 | 93% | -15% | 53% | 0 | 2% | 3% | 35 | No. of mice (Mus musculus [13]): Mice surviving 5/8
CC(=O)Nc1ccc2oc(C(=O)Nc3ccc4[nH]c(C(=O)N5C[C@@H](CCl)c6c5cc(O)c5ccccc65)cc4c3)cc2c1 | 0.65 nM |  |  |  |  |  |  |  |  |  | 8 | No. of mice (Mus musculus [14]): Mice surviving 4/8; Survivors (Mus musculus [15]): 0; Survivors (Mus musculus [16]): 0; Weight change (Mus musculus [17]): -18%; ILS (Mus musculus [18]): Toxic; ILS at 42 mg/kg (Mus musculus [19]): 67%; Weight change (Mus musculus [20]): 12%; Survivors (Mus musculus [21]): 1; Weight change (Mus musculus [22]): -7%; ILS at 25 mg/kg (Mus musculus [23]): 120%
CC(=O)Nc1ccc2oc(C(=O)Nc3ccc4[nH]c(C(=O)N5CC(CCl)c6c5cc(O)c5ccccc65)cc4c3)cc2c1 (racemic) | 1.2 nM |  |  |  |  |  |  |  |  |  |  | 
CC(=O)Nc1ccc2[nH]c(C(=O)Nc3ccc4[nH]c(C(=O)N5CC(CCl)c6c5cc(O)c5ccccc65)cc4c3)cc2c1 (racemic) | 2.5 nM |  |  |  |  |  |  |  |  |  |  | 
